In PubChem BioAssay AID651999 (Sanford-Burnham Center for Chemical Genomics, 2013):
About 1,400 (0.39%) of roughly 360,000 compounds were called active. This excerpt belongs to a sample that is enriched for actives. Unmarked numbers belong to inactive results.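 The calls were made as follows: active = pattern-corrected inhibition above about 35%, with an unprinted fluorescence ratio check between 0.5 and 1.5 (limit read from the data, passing the limit was not always enough); inactive = the rest.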

target: COP9 signalosome complex subunit 5 (Homo sapiens) (UniProt Q92905); test: inhibitors of CSN-mediated cullin deneddylation, primary screen, biochemical, fluorescence polarization, uHTS (AID 651999); settings: Purified CSN, SCF-Nedd8-OG deneddylation, at 12.5 µM, hits give high values;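 also: 0% = enzyme with substrate and 100% = substrate without enzyme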
Sequence (Q92905 whole entry, looked up, one chain of several): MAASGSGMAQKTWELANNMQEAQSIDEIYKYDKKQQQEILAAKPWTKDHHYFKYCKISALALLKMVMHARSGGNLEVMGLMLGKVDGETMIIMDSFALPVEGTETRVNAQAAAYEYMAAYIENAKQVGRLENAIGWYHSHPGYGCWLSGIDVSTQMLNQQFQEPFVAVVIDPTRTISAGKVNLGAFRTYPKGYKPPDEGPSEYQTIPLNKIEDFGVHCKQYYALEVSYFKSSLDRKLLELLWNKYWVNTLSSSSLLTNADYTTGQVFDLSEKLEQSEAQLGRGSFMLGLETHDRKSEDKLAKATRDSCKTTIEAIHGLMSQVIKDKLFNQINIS
Summary of the method: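 Test system: Human Csn5 produced in HEK293T cells | Compound: 12.5 µM single point | Times: 90 min, room temperature | Signal: Fluorescence polarization readout | Read-out basis: % inhibition of substrate cleavage by Csn5 | Controls: no-enzyme wells high, enzyme-with-substrate wells low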

Row | Structure (SMILES) | inhibition
1 | O=C(COc1ccc2c(C(F)(F)F)cc(=O)oc2c1)Nc1ccc2c(c1)OCCO2 | 187% (active)
2 | Cc1cc(C)c(S(=O)(=O)NCC(c2ccc3c(c2)OCO3)N2CCOCC2)c(C)c1 (stereo unspecified) | 4.99%
3 | C/C(=N/NS(=O)(=O)c1ccccc1)c1ccc(NC(=O)C(F)(F)F)cc1 | -3.71%
4 | C#CCOCCOCCOCCNc1nc(N2CCOCC2)nc(N2CCN(C(=O)[C@H](Cc3ccc(O)cc3)n3cc(CCO)nn3)CC2)n1 | -2.16%
5 | CCCCCCCC1(C)NC(=O)N(CC(=O)Nc2cc(C)on2)C1=O (stereo unspecified) | -7.92%
6 | CN1CCN(CCCNC(=O)c2ccc(/C=C3\Oc4ccccc4N(Cc4ccc(Cl)cc4)C3=O)cc2)CC1 | 119% (active)
7 | CCN1/C(=C\c2ccc3ccccc3[n+]2CC)Sc2cc(C)ccc21 | 62.2% (active)
8 | CCC(CC)C(=O)Nc1cccc(C(=O)N2CCCC2)c1 | 2.19%
9 | O=C(CN1C(=O)CCS(=O)(=O)c2ccccc21)NCc1ccc(F)cc1 | 2.38%
10 | Cc1ccc([C@H]2C[C@H](O)[C@@H](n3cc(COC(=O)c4ccccc4)nn3)CN2CC2CCCCC2)cc1 | -1.77%
11 | O=C(CCN1C(=O)COc2ccccc21)NCCCN1CCN(c2ccc(F)cc2)CC1 | -4.53%
12 | O=C(N/N=C/c1ccc(Cl)cc1)c1nc2ccc([N+](=O)[O-])cc2c(=O)[nH]1 | 56.7% (active)
13 | COc1ccc(Cc2nnc(SCC(=O)N(c3ccccc3)C(C)C)n(N)c2=O)cc1 | 2.75%
14 | Cc1cc(Br)cn2c(Cc3cccc(F)c3)c(-c3cccc(Br)c3)nc12 | 1.9%
15 | COc1cccc(NC(=O)CN(C)C(=O)c2ccccc2CCc2ccccc2)c1 | 4.75%
16 | C=CCc1ccc(OCCOc2cccc(/C=N/n3cnnc3)c2)c(OC)c1 | 0.99%
17 | CCc1nc2c(=O)[nH]cnc2o1 | -0.47%
18 | COCCCn1c(C(=O)NC2CCCCC2)cc2c(=O)n3cccc(C)c3nc21 | -3.61%
19 | Cc1ccc(NC(=O)COc2ccc(-n3ccnc3)cc2)cc1Cl | 0%
20 | CCOc1cc(CNn2c(C)nnc2SCC(=O)NC(C)(C)C)ccc1OCC(=O)NC(C)(C)C | 2.06%
21 | CC1O[C@H](OC2C(COC3OC(CO)C(O)[C@H](O)C3O)OC(OC3CC[C@]4(C)C(CC[C@@]5(C)[C@@H]4C=C[C@]46OC[C@@]7(CCC(C)(C)C[C@H]74)C(O)C[C@@]56C)C3(C)C)C(O)C2O)C(O)C(O)C1O (stereo partly specified) | -2.09%

Row | Structure (SMILES) | inhibition
22 | O=C(NCC1CCCO1)/C(=C/c1ccc(Cl)cc1)NC(=O)c1ccccc1 (stereo unspecified) | -2.86%
23 | N#C/C(=C\C1=C(N2CCOCC2)C(=C\c2ccccc2)/CC1)C(=O)Nc1ccccc1F | 59.9% (active)
24 | Cc1noc(NS(=O)(=O)c2ccc(N3CC(O)=C(c4ccccc4)C3=N)cc2)c1C | 2.49%
25 | CCCNC(=O)c1ccc(N2CCC3(CC2)CC(c2cccc(Br)c2)=NO3)c(NC(=O)c2ccco2)c1 | -1.32%
26 | O=C(CCN1C(=O)c2ccncc2C1=O)Nc1ccc2c(c1)OCCO2 | 5.06%
27 | CNS(=O)(=O)c1ccc(N2CCCC2=O)c([N+](=O)[O-])c1 | -1.32%
28 | Cc1ccc(Cc2cnc(N)s2)o1 | 36.5% (active)
29 | C=CCC1=C/C(=C\c2c(N)n3nc(CC(=O)N4CCOCC4)sc3nc2=O)C=C(OC)C1=O | 72.5% (active)
30 | COc1ccc(C(c2nnnn2C2CCCC2)N2CCN(C/C=C/c3ccccc3)CC2)cc1 (stereo unspecified) | -3.45%
31 | CCn1c(SCC(=O)Nc2ccc(Br)cc2)nc2sc3c(c2c1=O)CCN(C)C3 | 3.55%
32 | Cn1c(=O)[nH]c2c(c(C(=O)O)nn2C)c1=O | -1.75%
33 | O=C(CCN1C(=O)/C(=C/c2cccs2)SC1=S)NNC(=O)c1cccc(O)c1 | 51.4% (active)
34 | CSCCC(NS(=O)(=O)c1ccc(C)cc1)C(=O)N(C)CC(=O)Nc1ccccc1Br (stereo unspecified) | 1.95%
35 | Cc1ccn(CCC(=O)N2c3ccccc3CC2C)n1 (stereo unspecified) | 0.86%
36 | CC(C)(C)c1ccc(C(=O)N2CCC(C(=O)N3CCCCC3)CC2)cc1 | -2.5%
37 | COc1ccccc1CNC(=O)CCCNS(=O)(=O)c1cccc2nsnc12 | 1.39%
38 | COc1ccc(Nc2cc(Sc3ccc(OC)cc3)ncn2)cc1 | -0.7%
39 | CCCNC(=O)C1(C)CCCN(Cc2cccc(C(F)(F)F)c2)C1 (stereo unspecified) | 1.08%
40 | CC(Oc1ccccc1)C(=O)Nc1oc(-c2ccco2)c(-c2ccco2)c1C#N (stereo unspecified) | 38.5% (active)
41 | CCOc1ccc(/C=C(/NC(=O)c2ccccc2)C(=O)NCCC(=O)O)cc1 | -10.6%
